In brackets after ≈: the same amount, converted by molar mass.

The subject of one assay is Colon cell line. The assay can be described thus: In vitro inhibition of cell growth in human colon cell line. The class given is functional, cell-based. An outline of the steps: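 SW620 colon cells grown and tested in RPMI-1640 with 10% FBS. Serially diluted compound was placed in wells, cells were seeded straight onto it, and solvent blanks were included. After 72 h, cells were fixed with cold TCA (10% final) for 1 h at 4 °C, stained 30 min with 0.4% SRB in 1% acetic acid, and bound dye was solubilized in 10 mM Tris base, pH 10.5.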

The subject of another assay is Neuronal cell line. Nature of the assay: In vitro inhibition of cell growth in human neuronal cell line. The class given is functional, cell-based.
Assay [1] concerns Plasmodium falciparum. Nature of the assay: Inhibitory activity against chloroquine-sensitive Plasmodium falciparum D6 (CDC/Sierra Leone I). The assay is classed as functional, organism-based. The essentials: (§1)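 Drug stocks in DMSO, diluted 400-fold into RPMI 1640 with 25 mM Hepes, 32 mM NaHCO3 and 10% Albumax I, then 2-fold serial dilutions (over 11 concentrations). Parasites exposed 48 h at 37 °C under 5% O2/5% CO2/90% N2, then [3H]hypoxanthine added for a further 18 h. Uptake counted by scintillation; IC50 from nonlinear regression logistic dose-response fit.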

The subject of assay [2] is Plasmodium falciparum. The assay can be described thus: Inhibitory activity against chloroquine-resistant Plasmodium falciparum W-2 Indochina III. The assay is classed as functional, organism-based. An outline of the steps:
as §1

Take `COC(=O)/C(=C/Cn1c(-c2ccccc2)ncc(NC(=O)OCc2ccccc2)c1=O)COC(C)=O`: the IC50 (usually the concentration needed to halve the response being measured) was greater than 50 µg/mL in the assay with Colon cell line, 0.92 µg/mL (≈ 1.87 µM) with Neuronal cell line, 0.017 µg/mL (≈ 0.0346 µM) in the assay with Plasmodium falciparum [1] and 0.017 µg/mL (≈ 0.0346 µM) with Plasmodium falciparum [2].
As for `COC(=O)/C(=C/Cn1c(-c2ccccc2)ncc(NC(=O)OCc2ccccc2)c1=O)COC(=O)c1ccc([N+](=O)[O-])cc1`, the IC50 with Colon cell line was found to be 7.6 µg/mL (≈ 12.7 µM); in the assay on Neuronal cell line it was 1.75 µg/mL (≈ 2.92 µM); in the assay with Plasmodium falciparum [1], 0.024 µg/mL (≈ 0.0401 µM); in the assay on Plasmodium falciparum [2] it was 0.024 µg/mL (≈ 0.0401 µM).
Turning to `COC(=O)/C(=C/Cn1c(-c2ccccc2)ncc(NC(=O)OCc2ccccc2)c1=O)CO`, the IC50 with Colon cell line was greater than 50 µg/mL; with Neuronal cell line it was 0.95 µg/mL (≈ 2.11 µM); in the assay with Plasmodium falciparum [1], 0.016 µg/mL (≈ 0.0356 µM); in the assay on Plasmodium falciparum [2] it was 0.017 µg/mL (≈ 0.0378 µM).
The matching figures for `COC(=O)/C(=C/[C@H](C)NC(=O)Cn1c(-c2ccccc2)ncc(NC(=O)OCc2ccccc2)c1=O)COC(C)=O`: 1.6 µg/mL (≈ 2.84 µM), 1.1 µg/mL (≈ 1.96 µM), 0.009 µg/mL (≈ 0.016 µM) and 0.01 µg/mL (≈ 0.0178 µM).
The matching figures for `COC(=O)/C(=C/Cn1c(-c2ccccc2)ncc(NC(=O)OCc2ccccc2)c1=O)COC(=O)c1ccccc1`: 13.5 µg/mL (≈ 24.4 µM), 2.6 µg/mL (≈ 4.7 µM), 0.027 µg/mL (≈ 0.0488 µM) and 0.028 µg/mL (≈ 0.0506 µM).
The matching figures for `COC(=O)/C(=C/Cn1c(-c2ccccc2)ncc(NC(=O)N2CCN(C(C)=O)CC2)c1=O)COC(C)=O`: greater than 50 µg/mL, 13.8 µg/mL (≈ 27 µM), 0.017 µg/mL (≈ 0.0332 µM) and 0.018 µg/mL (≈ 0.0352 µM).

Values taken from ChEMBL document CHEMBL1135533, “Synthesis and in vitro studies of novel pyrimidinyl peptidomimetics as potential antimalarial therapeutic agents” (J Med Chem, 2002).
